These results are taken from PMC7114315 (Antiviral Research, 2010).

Series [1] can be described thus: Cell viability by MTT assay. The format is cell-based, Felis catus. The settings on record: cat (Felis catus), fcwf-4 cells. The method in brief:
(§1)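 fcwf-4 cells grown in DMEM with 5% FBS, penicillin/streptomycin, 5% CO2, 37 °C; 20,000 cells/well seeded, 24 h at 37 °C to confluence. Test compounds (in DMSO or double distilled water), twofold serially diluted, applied 72 h. MTT ([…]) 4 h at 37 °C, lysis overnight at room temperature, absorbance 570/655 nm. Viability = treated/untreated OD × 100; CC50 = 50% viability reduction; triplicate.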

The test system of the next series is fcwf-4 cells. The series can be described thus: Cell viability by MTT assay. In kind it is cell-based, Felis catus. The following applies: for Cytotoxic effect under the tested concentrations: three days of treatment, Fig. 1; for CC50: fcwf-4 cells, 72 h, MTT. The method in brief:
as §1
For orientation: Formazan colour is commonly taken as a measure of viable cells.

Series [2] deals with FCoV (NTU156) in fcwf-4 cells. In kind it is cell-based, feline coronavirus.
For series [3], the system named is FCoV (NTU156) in fcwf-4 cells. The series can be described thus: microbe, parasite or virus in culture. In kind it is cell-based, feline coronavirus.
For series [4] the following is noted: 9 clinical healthy FCoV-shedding cats, 6.25 mg to 50 mg/kg/day per os, preliminary.
In a further series the test system is SARS-CoV. The settings on record: read-out: IC50 on SARS-CoV; cited from earlier work.

Read-outs that look alike come from different tables or passages of the source. A value given as a limit tells only on which side of the number the result lay.

As a reminder, the CC50 is the concentration giving 50% cytotoxicity. A lower CC50 goes with greater toxicity to the cells. In turn, `Nc1nc2c(ncn2COCCO)c(=O)[nH]1` [Acyclovir, acyclovir] returned a cytotoxic concentration (CC50) at 72 h in series [1] of at least 888 µM. `COC(=O)N[C@H](C(=O)N[C@@H](Cc1ccccc1)[C@@H](O)CN(Cc1ccc(-c2ccccn2)cc1)NC(=O)[C@@H](NC(=O)OC)C(C)(C)C)C(C)(C)C` [Atazanavir, atazanavir] gave a CC50 at 72 h in series [1] of 48.6 µM. Also, the “Cytotoxic effect under the tested concentrations” value (shortened to “Cytotoxic effect”) in the series on fcwf-4 cells was “dramatic cytotoxic effect”. The matching figures for `O=C1Nc2ccc(Cl)cc2[C@@](C#CC2CC2)(C(F)(F)F)O1` [Efavirenz, efavirenz]: 52.1 µM and “dramatic cytotoxic effect”.

On to `Cc1cc(O)c2c(c1)C(=O)c1cc(O)cc(O)c1C2=O` [Emodin, emodin], for which the half-maximal cytotoxic concentration (CC50) at 72 h in series [1] worked out at 67.4 µM. Besides, in the series with fcwf-4 cells, the “Cytotoxic effect” value is “dramatic cytotoxic effect”. Consider `O=c1[nH]c(=O)n([C@H]2C[C@H](O)[C@@H](CO)O2)cc1I` [Idoxuridine, idoxuridine], for which, in series [1], the CC50 at 72 h is at least 141 µM. In the case of `CC(C)(C)NC(=O)[C@@H]1CN(Cc2cccnc2)CCN1C[C@@H](O)C[C@@H](Cc1ccccc1)C(=O)N[C@H]1c2ccccc2C[C@H]1O` [Indinavir, indinavir], the CC50 at 72 h in series [1] is at least 70.2 µM. In turn, `Nc1ccn([C@@H]2CS[C@H](CO)O2)c(=O)n1` [Lamivudine, lamivudine] registered a CC50 at 72 h in series [1] of at least 27.3 µM. One may read the IC50 as the concentration needed to halve the response being measured. `Cc1c(O)cccc1C(=O)N[C@@H](CSc1ccccc1)[C@H](O)CN1C[C@H]2CCCC[C@H]2C[C@H]1C(=O)NC(C)(C)C` [Nelfinavir, nelfinavir]: in series [1], the midpoint of cytotoxicity, the CC50 at 72 h, lay at 11.5 µM. The “Cytotoxic effect” value with fcwf-4 cells is recorded as “dramatic cytotoxic effect”. In series [2], the “Number of CPE foci compared with untreated groups” value is recorded as “significantly inhibited the number of CPE foci”. Also, the “Induction of CPE foci” value in series [2] (only the highest concentration, 9.41 μM, P < 0.001, […]) is “significantly blocked the induction of CPE foci”. The IC50 in series [3] (Alphacoronavirus 1, 72 h) was 8.19 µM; in the series on SARS-CoV it was 0.048 µM. Also, the “Side effects (e.g., diarrhea or nausea)” value in series [4] is recorded as “no obviously side effects”.

In the series on fcwf-4 cells, `Cc1ccnc2c1NC(=O)c1cccnc1N2C1CC1` [Nelvirapine, nelvirapine] came in with a CC50 of at least 46.9 µM. `CN(C)CCCN1c2ccccc2Sc2ccccc21` [Promazine, promazine] registered a CC50 at 72 h in series [1] of at least 0.1 µM. Still for that read-out and setting: next, `NC(=O)c1ncn([C@@H]2O[C@H](CO)[C@@H](O)[C@H]2O)n1` [Ribavirin, ribavirin]: at least 409 µM. For the compound `CC(C)(C)NC(=O)[C@@H]1C[C@@H]2CCCC[C@@H]2CN1C[C@@H](O)[C@H](Cc1ccccc1)NC(=O)[C@H](CC(N)=O)NC(=O)c1ccc2ccccc2n1` [Saquinavir, saquinavir], in series [1], the CC50 at 72 h stood at 95.8 µM. In addition, the “Cytotoxic effect” value in the series with fcwf-4 cells is recorded as “dramatic cytotoxic effect”. In series [1], `Cc1cn([C@H]2C=C[C@@H](CO)O2)c(=O)[nH]c1=O` [Stavudine, stavudine] registered a CC50 at 72 h of at least 55.8 µM. Regarding Galanthus nivalis agglutinin, the CC50 in the series with fcwf-4 cells is at least 0.00192 µM. Moreover, the “Inhibition of CPE foci, concentration-dependence” value in series [2] (all four concentrations, […]) is listed as “strong inhibitory activities at all four concentrations”. The same compound yielded an IC50 in series [3] of 8.8e-06 µM.
